Results as given in ChEMBL document CHEMBL5352507, “Discovery of a Pan-Melanocortin Receptor Antagonist [Ac-DPhe(pI)-Arg-Nal(2')-Orn-NH2] at the MC1R, MC3R, MC4R, and MC5R that Mediates an Increased Feeding Response in Mice and a 40-Fold Selective MC1R Antagonist [Ac-DPhe(pI)-DArg-Nal(2')-Arg-NH2]” (J Med Chem, 2023).
pEC50, pKi: −log10 of the molar value. Calls of active or inactive are those of the source. No cut-off for these calls is given here. Bridge positions count the residues as written; N and C are the ends. Square brackets hold non-standard residues; d marks the D form. Peptide text beside a SMILES is read from it. dPhe(4-I) = N[C@H](Cc1ccc(I)cc1)C(=O)O; 2Nal = N[C@@H](Cc1ccc2ccccc2c1)C(=O)O; hArg = N=C(N)NCCCC[C@H](N)C(=O)O; Cit = NC(=O)NCCC[C@H](N)C(=O)O; Orn = NCCC[C@H](N)C(=O)O; Dab = NCC[C@H](N)C(=O)O; Dap = NC[C@H](N)C(=O)O

Legend:
[1] = biological target: T1, Melanocortin receptor 5 (Mus musculus, UniProt P41149); test: Binding affinity to mouse MC5R expressed in HEK293 cells coexpressing CRE/beta-galactosidase assessed as inhibition constant; assay type: cell-based
[2] = biological target: Melanocyte-stimulating hormone receptor (Homo sapiens, UniProt Q01726); test: Binding affinity to human MC1R
[3] = biological target: T2, Melanocortin receptor 3 (Mus musculus, UniProt P33033); test: Agonist activity against mouse MC3R expressed in HEK293 cells assessed as increase in cAMP level incubated for 2 hrs by AlphaScreen assay; assay type: functional, cell-based
[4] = biological target: T3, Melanocyte-stimulating hormone receptor (Mus musculus, UniProt Q01727); test: Agonist activity against mouse MC1R expressed in HEK293 cells assessed as increase in cAMP level incubated for 2 hrs by AlphaScreen assay; assay type: functional, cell-based
[5] = biological target: T4, Melanocortin receptor 4 (Mus musculus, UniProt P56450); test: Agonist activity against mouse MC4R expressed in HEK293 cells assessed as increase in cAMP level incubated for 2 hrs by AlphaScreen assay; assay type: functional, cell-based
[6] = biological target: T1, Melanocortin receptor 5; test: Agonist activity against mouse MC5R expressed in HEK293 cells assessed as increase in cAMP level incubated for 2 hrs by AlphaScreen assay; assay type: functional, cell-based
[7] = biological target: T4, Melanocortin receptor 4; test: Binding affinity to mouse MC4R expressed in HEK293 cells assessed as inhibition constant by schild plot analysis; assay type: cell-based
[8] = biological target: T2, Melanocortin receptor 3; test: Binding affinity to mouse MC3R expressed in HEK293 cells assessed as inhibition constant by schild plot analysis; assay type: cell-based
[9] = biological target: T3, Melanocyte-stimulating hormone receptor; test: Partial agonist activity against mouse MC1R expressed in HEK293 cells assessed as increase in cAMP level incubated for 2 hrs by AlphaScreen assay; assay type: functional, cell-based
[10] = Toxicity in C57BL/6J mouse assessed as reduction in body weight at 10 to 15 nmol per mouse, IT measured for 24 to 48 hrs; conditions: in vivo, other, dose lower 10 nmol, time lower 24 hrs, dose upper 15 nmol, time upper 48 hrs
How it was run: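 Wild-type male and female mice (129/Sv×C57BL/6J) in a crossover design, given 10 or 15 nmol intrathecally in 5 μL DMSO/water vehicle. Body weight recorded at 0, 24 and 48 h and compared with vehicle-treated controls.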

[11] = tested on: Mus musculus; test: In vivo antagonist activity MC4R in wild type C57BL/6J mouse assessed as increase in food intake at 10 to 15 nmol per mouse, IT administered directly into the spinal canal and measured for 24 hrs; assay type: functional, organism-based; conditions: dose 10-15 nmol
How it was run: (§1)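 Wild-type male and female mice (mixed 129/Sv×C57BL/6J, in-house colony) on a reversed 12-h light/dark cycle with chow ad libitum. Crossover design with 6–7 days between treatments. […] Cumulative food intake weighed at 0–72 h. n ≥ 8 per group; two-way ANOVA against vehicle.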

[12] = tested on: Mus musculus; test: In vivo antagonist activity MC4R in wild type C57BL/6J mouse assessed as increase in food intake at 15 nmol per mouse, IT administered directly into the spinal canal and measured for 2 to 6 hrs; assay type: functional, organism-based; conditions: time 2-6 hrs; how it was run: as §1
[13] = tested on: Mus musculus; test: In vivo antagonist activity MC4R in wild type C57BL/6J mouse assessed as increase in food intake at 10 nmol per mouse, IT administered directly into the spinal canal and measured for 4 to 6 hrs; assay type: functional, organism-based; conditions: time 4-6 hrs; how it was run: as §1
[14] = biological target: T1, Melanocortin receptor 5; test: Binding affinity to mouse MC5R expressed in HEK293 cells assessed as inhibition constant by schild plot analysis; assay type: cell-based
[15] = biological target: T3, Melanocyte-stimulating hormone receptor; test: Binding affinity to mouse MC1R expressed in HEK293 cells assessed as inhibition constant by schild plot analysis; assay type: cell-based
[16] = biological target: T3, Melanocyte-stimulating hormone receptor; test: Binding affinity to mouse MC1R expressed in HEK293 cells coexpressing CRE/beta-galactosidase assessed as inhibition constant; assay type: cell-based

T2 sequence (P33033 whole entry): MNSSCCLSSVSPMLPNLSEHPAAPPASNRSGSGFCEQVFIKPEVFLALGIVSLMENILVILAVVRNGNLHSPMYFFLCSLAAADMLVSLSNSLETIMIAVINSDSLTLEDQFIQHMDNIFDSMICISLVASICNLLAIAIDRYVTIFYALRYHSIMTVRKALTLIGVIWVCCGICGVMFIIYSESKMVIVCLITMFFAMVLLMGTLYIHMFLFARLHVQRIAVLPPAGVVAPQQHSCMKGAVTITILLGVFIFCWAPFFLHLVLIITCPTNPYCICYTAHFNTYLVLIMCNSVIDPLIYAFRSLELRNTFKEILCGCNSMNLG
T1 sequence (P41149 whole entry): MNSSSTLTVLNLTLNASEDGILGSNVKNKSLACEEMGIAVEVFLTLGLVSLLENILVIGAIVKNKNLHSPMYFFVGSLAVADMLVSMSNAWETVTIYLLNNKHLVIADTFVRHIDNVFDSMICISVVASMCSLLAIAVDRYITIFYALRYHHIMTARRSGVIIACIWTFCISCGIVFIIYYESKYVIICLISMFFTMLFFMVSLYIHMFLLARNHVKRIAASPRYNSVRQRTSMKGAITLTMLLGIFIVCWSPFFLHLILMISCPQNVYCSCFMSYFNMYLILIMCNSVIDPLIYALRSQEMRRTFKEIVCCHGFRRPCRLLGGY
T4 sequence (P56450 whole entry): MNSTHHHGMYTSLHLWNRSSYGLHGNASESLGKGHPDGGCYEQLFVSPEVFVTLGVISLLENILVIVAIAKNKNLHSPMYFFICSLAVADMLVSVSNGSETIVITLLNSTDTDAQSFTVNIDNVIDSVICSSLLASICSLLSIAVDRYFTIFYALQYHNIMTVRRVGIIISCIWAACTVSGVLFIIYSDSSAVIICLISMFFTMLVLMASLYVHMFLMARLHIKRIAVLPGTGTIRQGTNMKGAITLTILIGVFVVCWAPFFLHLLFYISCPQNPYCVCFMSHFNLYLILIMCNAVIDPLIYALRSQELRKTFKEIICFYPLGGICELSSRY
T3 sequence (Q01727 whole entry): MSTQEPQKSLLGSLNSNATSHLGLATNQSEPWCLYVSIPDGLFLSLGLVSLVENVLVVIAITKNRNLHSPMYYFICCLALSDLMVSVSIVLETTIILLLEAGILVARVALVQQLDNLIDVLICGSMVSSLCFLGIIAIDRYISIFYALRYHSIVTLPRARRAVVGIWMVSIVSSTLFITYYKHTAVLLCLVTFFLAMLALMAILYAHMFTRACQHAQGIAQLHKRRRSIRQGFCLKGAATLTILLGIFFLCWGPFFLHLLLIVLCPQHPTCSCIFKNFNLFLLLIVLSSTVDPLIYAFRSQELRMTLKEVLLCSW
Chain of Melanocyte-stimulating hormone receptor (Homo sapiens, UniProt Q01726) (Q01726 whole entry): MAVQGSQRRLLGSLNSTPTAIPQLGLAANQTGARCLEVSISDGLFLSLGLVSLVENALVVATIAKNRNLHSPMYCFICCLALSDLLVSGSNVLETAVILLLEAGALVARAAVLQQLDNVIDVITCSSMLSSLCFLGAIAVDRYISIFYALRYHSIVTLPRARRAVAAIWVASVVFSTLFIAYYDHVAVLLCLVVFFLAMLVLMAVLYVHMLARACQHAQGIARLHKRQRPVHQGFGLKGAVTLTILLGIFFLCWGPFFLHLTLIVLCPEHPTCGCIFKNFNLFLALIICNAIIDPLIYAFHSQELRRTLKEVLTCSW

Row | Compound | pEC50 [3] | pEC50 [5] | pEC50 [6] | further results
1 | CCCC[C@H](NC(C)=O)C(=O)N[C@H]1CC(=O)NCCCC[C@@H](C(N)=O)NC(=O)[C@@H](Cc2ccc3ccccc3c2)NC(=O)[C@H](CCCNC(=N)N)NC(=O)[C@@H](Cc2ccc3ccccc3c2)NC(=O)[C@H](Cc2cn(C)cn2)NC1=O | – | – | – | pKi [1]: 7.20
2 | CC(C)[C@H](NC(=O)[C@@H]1CCC(=O)NCC(=O)N[C@@H](C2CCCC2)C(=O)N[C@H](Cc2ccc3ccccc3c2)C(=O)N[C@@H](CCCNC(=N)N)C(=O)N[C@@H](Cc2c[nH]c3ccccc23)C(=O)N1)C(=O)N[C@H](C(=O)NCC(N)=O)C(C)C | – | – | – | pKi [2]: 7.28
3 | CC(=O)N[C@H](Cc1ccc(I)cc1)C(=O)N[C@@H](CCC(=O)O)C(=O)N[C@@H](Cc1ccc2ccccc2c1)C(=O)N[C@@H](CCCNC(=N)N)C(N)=O (Ac-[dPhe(4-I)]E[2Nal]R-NH2) | < 4.00 | < 4.00 | < 4.00 | pEC50 [4]: < 4.00
4 | CC(=O)N[C@H](Cc1ccc(I)cc1)C(=O)N[C@@H](Cc1c[nH]cn1)C(=O)N[C@@H](Cc1ccc2ccccc2c1)C(=O)N[C@@H](CCCNC(=N)N)C(N)=O (Ac-[dPhe(4-I)]H[2Nal]R-NH2) | – | < 4.00 | < 4.00 | pKi [7]: 7.00
5 | CC(=O)N[C@H](Cc1ccc(I)cc1)C(=O)N[C@@H](CCCCN)C(=O)N[C@@H](Cc1ccc2ccccc2c1)C(=O)N[C@@H](CCCNC(=N)N)C(N)=O (Ac-[dPhe(4-I)]K[2Nal]R-NH2) | – | < 4.00 | – | –
6 | CC(=O)N[C@H](Cc1ccc(I)cc1)C(=O)N[C@@H](CCCNC(=N)N)C(=O)N[C@@H](Cc1ccc2ccccc2c1)C(=O)N[C@@H](Cc1c[nH]cn1)C(N)=O (Ac-[dPhe(4-I)]R[2Nal]H-NH2) | – | < 4.00 | < 4.00 | pKi [8]: 7.00; pEC50 [9]: 6.40
7 | CC(=O)N[C@H](Cc1ccc(I)cc1)C(=O)N[C@@H](CCCNC(=N)N)C(=O)N[C@@H](Cc1ccc2ccccc2c1)C(=O)N[C@@H](CCCNC(N)=O)C(N)=O (Ac-[dPhe(4-I)]R[2Nal][Cit]-NH2) | < 4.00 | < 4.00 | < 4.00 | pEC50 [4]: < 4.00
8 | CC(=O)N[C@H](Cc1ccc(I)cc1)C(=O)N[C@@H](CCCNC(=N)N)C(=O)N[C@@H](Cc1ccc2ccccc2c1)C(=O)N[C@@H](CCN)C(N)=O (Ac-[dPhe(4-I)]R[2Nal][Dab]-NH2) | < 4.00 | < 4.00 | < 4.00 | pEC50 [9]: 5.96
9 | CC(=O)N[C@H](Cc1ccc(I)cc1)C(=O)N[C@@H](CCCNC(=N)N)C(=O)N[C@@H](Cc1ccc2ccccc2c1)C(=O)N[C@@H](CN)C(N)=O (Ac-[dPhe(4-I)]R[2Nal][Dap]-NH2) | < 4.00 | < 4.00 | < 4.00 | –
10 | CC(=O)N[C@H](Cc1ccc(I)cc1)C(=O)N[C@@H](CCCNC(=N)N)C(=O)N[C@@H](Cc1ccc2ccccc2c1)C(=O)N[C@@H](CCCN)C(N)=O (Ac-[dPhe(4-I)]R[2Nal][Orn]-NH2) | – | – | – | Activity [10]: Non-Toxic; Activity [11]: inactive; Activity [12]: Active; Activity [13]: Active
11 | CC(=O)N[C@H](Cc1ccc(I)cc1)C(=O)N[C@@H](CCCNC(=N)N)C(=O)N[C@@H](Cc1ccc2ccccc2c1)C(=O)N[C@@H](CCCCNC(=N)N)C(N)=O (Ac-[dPhe(4-I)]R[2Nal][hArg]-NH2) | < 4.00 | < 4.00 | < 4.00 | pKi [14]: 6.00
12 | CC(=O)N[C@H](Cc1ccc(I)cc1)C(=O)N[C@@H](CCCNC(N)=O)C(=O)N[C@@H](Cc1ccc2ccccc2c1)C(=O)N[C@@H](CCCNC(=N)N)C(N)=O (Ac-[dPhe(4-I)][Cit][2Nal]R-NH2) | – | < 4.00 | < 4.00 | –
13 | CC(=O)N[C@H](Cc1ccc(I)cc1)C(=O)N[C@@H](CN)C(=O)N[C@@H](Cc1ccc2ccccc2c1)C(=O)N[C@@H](CCCNC(=N)N)C(N)=O (Ac-[dPhe(4-I)][Dap][2Nal]R-NH2) | < 4.00 | < 4.00 | < 4.00 | pEC50 [4]: < 4.00; pKi [15]: 7.00
14 | CC(=O)N[C@H](Cc1ccc(I)cc1)C(=O)N[C@@H](CCCN)C(=O)N[C@@H](Cc1ccc2ccccc2c1)C(=O)N[C@@H](CCCNC(=N)N)C(N)=O (Ac-[dPhe(4-I)][Orn][2Nal]R-NH2) | < 4.00 | < 4.00 | < 4.00 | pKi [7]: 7.00
15 | CC(=O)N[C@H](Cc1ccc(I)cc1)C(=O)N[C@H](CCCCN)C(=O)N[C@@H](Cc1ccc2ccccc2c1)C(=O)N[C@@H](CCCNC(=N)N)C(N)=O (Ac-[dPhe(4-I)][dK][2Nal]R-NH2) | – | < 4.00 | – | pEC50 [4]: < 4.00
16 | C[C@@H]1NC(=O)[C@H](CC(N)=O)NC(=O)[C@H](Cc2ccccc2)NC(=O)[C@H](Cc2ccccc2)NC(=O)[C@H](CCCN=C(N)N)NC(=O)[C@@H](NC(=O)[C@@H](N)Cc2ccc(O)cc2)CCC(=O)NC[C@@H](C(=O)N[C@@H](Cc2ccc(O)cc2)C(N)=O)NC(=O)[C@H](Cc2ccccc2)NC1=O (H-YERFFNAF[Dap]Y-NH2; lactam 2-9) | – | – | – | pKi [16]: 5.92
